Data published in ChEMBL document CHEMBL3351848, “Novel insights into structure and function of factor XIIIa-inhibitor tridegin” (J Med Chem, 2014).
Calls of active or inactive are those of the source. The calls are words filed in the database; no cut-off is given here. Residues, ends and D or L forms follow the SMILES beside them.

Columns and labels:
[1] = biological target: T1, Coagulation factor XIII B chain (Homo sapiens) (UniProt P05160); assay: Binding affinity to nonactivated recombinant F13B subunit (unknown origin) by microscale thermophoresis method
T1 sequence (whole entry): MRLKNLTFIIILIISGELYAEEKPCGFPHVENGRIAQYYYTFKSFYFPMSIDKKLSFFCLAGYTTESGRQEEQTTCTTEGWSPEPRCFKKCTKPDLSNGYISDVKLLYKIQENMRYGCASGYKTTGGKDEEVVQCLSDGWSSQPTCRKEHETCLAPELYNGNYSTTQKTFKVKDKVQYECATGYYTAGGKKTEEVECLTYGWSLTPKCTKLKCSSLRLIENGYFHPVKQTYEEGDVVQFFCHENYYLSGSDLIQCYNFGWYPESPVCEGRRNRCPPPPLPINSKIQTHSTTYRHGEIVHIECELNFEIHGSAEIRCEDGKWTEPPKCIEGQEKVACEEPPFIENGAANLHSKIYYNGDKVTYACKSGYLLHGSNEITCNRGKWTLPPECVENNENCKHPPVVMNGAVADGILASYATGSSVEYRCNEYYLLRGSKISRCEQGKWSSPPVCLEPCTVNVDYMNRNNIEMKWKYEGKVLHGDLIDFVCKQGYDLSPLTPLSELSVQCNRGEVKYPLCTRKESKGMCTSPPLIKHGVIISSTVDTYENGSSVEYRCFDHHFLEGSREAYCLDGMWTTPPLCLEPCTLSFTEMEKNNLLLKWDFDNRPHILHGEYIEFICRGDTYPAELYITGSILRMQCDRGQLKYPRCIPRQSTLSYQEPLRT
Summary of the method: (§1)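 Carboxyfluorescein-labeled peptide (2 μM solution, before mixing) in 50 mM Tris-HCl pH 7.5, 0.9% w/v NaCl, with Tween-20 to 0.1% final. Mixed with an equal volume of protein (FXIIIa, FXIII-A or FXIII-B) in the same buffer, 15 concentrations spanning 3.1 μM to 0.1 nM. After 20 min incubation, the mixture was loaded into glass capillaries and thermophoresis read three times per capillary.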

[2] = biological target: T2, Coagulation factor XIII A chain (Homo sapiens) (UniProt P00488); assay: Binding affinity to nonactivated recombinant F13A subunit (unknown origin) by microscale thermophoresis method; summary of the method: as §1
T2 sequence (whole entry): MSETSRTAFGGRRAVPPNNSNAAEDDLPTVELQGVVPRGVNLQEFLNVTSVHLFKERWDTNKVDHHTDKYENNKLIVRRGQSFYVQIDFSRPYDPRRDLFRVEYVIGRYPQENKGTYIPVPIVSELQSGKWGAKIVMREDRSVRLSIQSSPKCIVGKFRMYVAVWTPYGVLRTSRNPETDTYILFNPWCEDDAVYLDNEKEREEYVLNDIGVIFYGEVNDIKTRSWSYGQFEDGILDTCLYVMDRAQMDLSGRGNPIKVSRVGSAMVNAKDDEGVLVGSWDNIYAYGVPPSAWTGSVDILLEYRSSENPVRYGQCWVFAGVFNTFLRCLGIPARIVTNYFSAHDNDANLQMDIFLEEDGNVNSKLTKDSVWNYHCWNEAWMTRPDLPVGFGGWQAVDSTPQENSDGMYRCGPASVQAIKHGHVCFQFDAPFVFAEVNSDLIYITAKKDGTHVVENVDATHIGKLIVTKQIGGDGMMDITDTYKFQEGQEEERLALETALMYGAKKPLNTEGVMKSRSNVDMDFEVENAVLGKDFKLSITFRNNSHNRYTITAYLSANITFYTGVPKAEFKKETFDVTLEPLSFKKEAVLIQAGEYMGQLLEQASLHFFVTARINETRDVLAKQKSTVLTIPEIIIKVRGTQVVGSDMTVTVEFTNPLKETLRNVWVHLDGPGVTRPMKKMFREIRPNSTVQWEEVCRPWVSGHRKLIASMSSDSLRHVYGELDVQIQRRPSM

[3] = biological target: T3, Protein-glutamine gamma-glutamyltransferase (Homo sapiens) (UniProt P21980); assay: Inhibition of human TGase-2 using fluorogenic FRET substrate at 10 uM
T3 sequence (whole entry): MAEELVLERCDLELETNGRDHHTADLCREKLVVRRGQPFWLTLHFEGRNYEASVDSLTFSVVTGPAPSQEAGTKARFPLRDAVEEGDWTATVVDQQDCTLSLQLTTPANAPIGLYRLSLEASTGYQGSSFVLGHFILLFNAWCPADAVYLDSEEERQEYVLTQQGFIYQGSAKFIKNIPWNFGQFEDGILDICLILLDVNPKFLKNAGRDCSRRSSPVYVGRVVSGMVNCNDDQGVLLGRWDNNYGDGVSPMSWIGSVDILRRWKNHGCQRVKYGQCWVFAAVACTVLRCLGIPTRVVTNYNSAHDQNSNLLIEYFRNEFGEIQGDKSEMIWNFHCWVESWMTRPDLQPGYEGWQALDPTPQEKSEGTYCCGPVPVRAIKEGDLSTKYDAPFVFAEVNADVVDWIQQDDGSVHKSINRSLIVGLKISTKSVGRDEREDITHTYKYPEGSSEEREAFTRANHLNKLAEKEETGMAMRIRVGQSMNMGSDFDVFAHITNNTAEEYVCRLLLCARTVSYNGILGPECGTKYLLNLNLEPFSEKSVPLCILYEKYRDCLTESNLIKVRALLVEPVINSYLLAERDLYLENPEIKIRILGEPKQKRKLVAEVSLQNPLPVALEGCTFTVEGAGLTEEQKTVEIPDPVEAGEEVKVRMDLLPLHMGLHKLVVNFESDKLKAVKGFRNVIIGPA

[4] = biological target: T2, Coagulation factor XIII A chain (Homo sapiens); assay: Inhibition of recombinant F13a (unknown origin) using H-Tyr-Glu(pNA)-Val-Lys-Val-Ile-Gly-NH2 as substrate by chromogenic assay

Question: For `CC[C@H](C)[C@H](NC(=O)CNC(=O)[C@H](CCC(N)=O)NC(=O)[C@H](Cc1cnc[nH]1)NC(=O)[C@H](Cc1c[nH]c2ccccc12)NC(=O)[C@H](CCC(=O)O)NC(=O)[C@H](CCCCN)NC(=O)[C@H](CS)NC(=O)[C@@H]1CCCN1C(=O)[C@H](CC(C)C)NC(=O)[C@H](CC(C)C)NC(=O)[C@@H](N)CCCCN)C(=O)N1CCC[C@H]1C(=O)N[C@@H](CC(N)=O)C(=O)N1CCC[C@H]1C(=O)N[C@@H](CCCNC(=N)N)C(=O)N[C@@H](CS)C(=O)N[C@@H](Cc1c[nH]c2ccccc12)C(=O)N[C@@H](CS)C(=O)NCC(=O)N[C@@H](C)C(=O)N[C@@H](CC(=O)O)C(=O)N[C@@H](CC(C)C)C(=O)N[C@@H](CCC(=O)O)C(=O)N[C@@H](CS)C(=O)N[C@@H](C)C(=O)N[C@@H](CCC(N)=O)C(=O)N[C@@H](CC(=O)O)C(=O)N[C@@H](CCC(N)=O)C(=O)N[C@@H](Cc1ccc(O)cc1)C(=O)N[C@@H](CS)C(=O)N[C@@H](C)C(=O)N[C@@H](Cc1ccccc1)C(=O)N[C@H](C(=O)N1CCC[C@H]1C(=O)N[C@@H](CCC(N)=O)C(=O)N[C@@H](CS)C(=O)O)[C@@H](C)CC` (H-KLLPCKEWHQGIPNPRCWCGADLECAQDQYCAFIPQC-OH), which Activity [1] is on record?
Answer: inactive

Question: What about the Activity [2] of the same molecule?
Answer: inactive

Question: And the inhibition [3]?
Answer: < 10%

Question: What about the inhibition [4] of the same molecule?
Answer: inactive
